Reference: publication PMC7703390 (Journal of Pharmaceutical and Biomedical Analysis, 2020)

Tests used:
[1] = biological target: human serum albumin (HSA) (Homo sapiens, UniProt P02768); assay: Binding of nucleotides to human serum albumin by native ESI-FT-ICR MS
Method in brief: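 Commercial HSA buffer-exchanged five times into 10 mM NH4Ac (pH 6.0) on a 30k membrane filter. Purified HSA (3 μM) mixed with varying nucleotide concentrations in 10 mM NH4Ac and infused at 5 μL∙min−1 in native positive-mode ESI-FT-ICR MS, m/z 1000–5000, 200 scans combined. Free HSA to complex intensity ratios taken from deconvoluted 17+ to 19+ charge states; KD by nonlinear regression.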

[2] = Degradation in liver homogenate on ice and at room temperature; format: in vitro ADME, mouse; conditions: both on ice and at room temperature; Fig. 4a

Chain of human serum albumin (HSA) (P02768 25-609): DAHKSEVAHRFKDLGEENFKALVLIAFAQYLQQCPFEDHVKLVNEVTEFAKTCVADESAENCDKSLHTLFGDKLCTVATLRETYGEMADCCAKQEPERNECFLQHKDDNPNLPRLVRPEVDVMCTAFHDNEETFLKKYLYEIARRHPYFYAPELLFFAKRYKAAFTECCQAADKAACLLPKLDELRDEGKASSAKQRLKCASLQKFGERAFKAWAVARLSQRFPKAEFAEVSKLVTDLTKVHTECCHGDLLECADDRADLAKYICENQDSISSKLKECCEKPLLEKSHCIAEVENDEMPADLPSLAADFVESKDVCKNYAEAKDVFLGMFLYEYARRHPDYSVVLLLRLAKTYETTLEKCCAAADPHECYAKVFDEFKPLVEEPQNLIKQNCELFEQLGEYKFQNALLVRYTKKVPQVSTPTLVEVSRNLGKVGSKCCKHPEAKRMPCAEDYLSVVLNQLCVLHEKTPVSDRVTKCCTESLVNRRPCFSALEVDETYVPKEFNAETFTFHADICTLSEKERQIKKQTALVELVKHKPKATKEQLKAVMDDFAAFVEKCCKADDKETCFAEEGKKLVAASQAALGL

| SMILES | Kd [1] [µM] | degradation in bio-sample without stabilizer [2] |
| --- | --- | --- |
| Nc1ncnc2c1ncn2[C@@H]1O[C@H](COP(=O)(O)OP(=O)(O)OP(=O)(O)O)[C@@H](O)[C@H]1O [ATP, Adenosine triphosphate] | 0.471 ± 0.0238 | – |
| CCC(CC)COC(=O)[C@H](C)N[P@](=O)(OC[C@H]1O[C@@](C#N)(c2ccc3c(N)ncnn23)[C@H](O)[C@@H]1O)Oc1ccccc1 [RDV, Remdesivir] | – | almost completely degraded in 5 min |
| O=c1ccn([C@@H]2O[C@H](COP(=O)(O)OP(=O)(O)OP(=O)(O)O)[C@@H](O)[C@H]2O)c(=O)[nH]1 [UTP, uridine triphosphate] | 6.79 ± 0.333 | – |
